Source: ChEMBL document CHEMBL4038302, “Fibroblast Activation Protein α Activated Tripeptide Bufadienolide Antitumor Prodrug with Reduced Cardiotoxicity” (J Med Chem, 2017)

Experiments:
[1] = Cytotoxicity in BMSC (unknown origin) assessed as cell viability at 1000 nmol/L after 72 hrs by MTT assay; type: cell-based; details: unidentified, 1 µM
Mus musculus = assay: Cardiotoxicity in BALB/C nude mouse xenografted with human MDA-MB-231 cells assessed as change in interventricular septal diastole dimension at 12 umol/kg, iv administered starting on day 5 measured after day 22 by echocardiography; type: toxicity, organism-based; details: in vivo
Method in brief: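 Same MDA-MB-231 xenograft mice, given daily iv doses in 5% HS15 from day 5. After 22 days of dosing, transthoracic echocardiography with a 21 MHz transducer under 1.5% isoflurane, supine. M-mode images taken from the parasternal short-axis view at the papillary muscle; IVSd, IVSs, LVIDd and LVIDs derived, n = 6.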

C[C@]12CC[C@H](OC(=O)[C@H](Cc3c[nH]c4ccccc34)NC(=O)[C@@H]3CCCN3C(=O)CNC(=O)OCc3ccccc3)C[C@H]1CC[C@@H]1[C@@H]2[C@H](O)C(=O)[C@]2(C)[C@@H](c3ccc(=O)oc3)CC[C@]12O
Activity [1]: Non-Toxic
Activity (Mus musculus): Non-Toxic
